Measured values published in ChEMBL document CHEMBL1140210, “In pursuit of natural product leads: synthesis and biological evaluation of 2-[3-hydroxy-2-[(3-hydroxypyridine-2-carbonyl)amino]phenyl]benzoxazole-4-carboxylic acid (A-33853) and its analogues: discovery of N-(2-benzoxazol-2-ylphenyl)benzamides as novel antileishmanial chemotypes” (J Med Chem, 2008).
Activity calls are given as the source filed them. The rule behind the calls is not given here.

Legend:
L6 = test: Cytotoxicity against rat L6 cells; assay type: cell-based; details: for IC50: Rattus norvegicus, L6; for Activity: rat, l6
[1] = Selectivity index, ratio of IC50 for rat L6 cells to IC50 for Leishmania donovani MHOM/ET/67/L82; assay type: toxicity, cell-based; details: read-out: Ratio IC50
Leishmania donovani [2] = test: Antileishmanial activity against Leishmania donovani MHOM/ET/67/L82; assay type: functional, organism-based
Method in brief: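 Tested on axenic amastigote cultures of L. donovani strain MHOM/ET/67/L82. Activity is reported as IC50.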

Leishmania donovani [3] = test: Antiparasitic activity against Leishmania donovani amastigote in mouse peritoneal macrophages assessed as reduction of parasite burden at 10 ug/mL after 96 hrs; assay type: functional, organism-based
Leishmania donovani [4] = test: Antileishmanial activity against Leishmania donovani MHOM/ET/67/L82 at 0.8 ug/mL; assay type: functional
Trypanosoma cruzi = test: Antitrypanosomal activity against Trypanosoma cruzi Tulahuen C2C4 at 4.8 ug/mL; assay type: functional
Leishmania donovani [5] = test: Antileishmanial activity against Leishmania donovani MHOM/ET/67/L82 at 4.8 ug/mL; assay type: functional
Plasmodium falciparum = test: Antimalarial activity against chloroquine and pyrimethamine-resistant Plasmodium falciparum K1 at 4.8 ug/mL; assay type: functional

SMILES | IC50 (L6) [µM] | selectivity ratio [1] | IC50 (Leishmania donovani [2]) [µM] | Activity (Leishmania donovani [3]) | Activity (L6) | inhibition at 0.8 µg/mL (Leishmania donovani [4]) [%] | inhibition at 4.8 µg/mL (Trypanosoma cruzi) [%] | inhibition at 4.8 µg/mL (Leishmania donovani [5]) [%] | inhibition at 4.8 µg/mL (Plasmodium falciparum) [%]
O=C(Nc1c(O)cccc1-c1nc2c(C(=O)O)cccc2o1)c1ccccc1 | > 240 | > 138 | 1.73 | – | – | – | – | – | –
COc1cccc(-c2nc3c(C(=O)O)cccc3o2)c1NC(=O)c1cc2ccccc2[nH]1 | 211 | 69 | 3.07 | – | – | – | – | – | –
CCCCCCCCCCCCCCCCOP(=O)([O-])OCC[N+](C)(C)C [MILTEFOSINE] | 147 | 565 | – | – | – | – | – | – | –
O=C(Nc1c(O)cccc1-c1nc2c(C(=O)O)cccc2o1)c1cccc(Cl)c1 | 143 | 74 | 1.93 | – | – | – | – | – | –
O=C(Nc1c(O)cccc1-c1nc2c(C(=O)O)cccc2o1)c1ccccn1 | 30.6 | 99 | 0.31 | inactive | – | – | – | – | –
O=C(Nc1c(O)cccc1-c1nc2c(C(=O)O)cccc2o1)c1cnccn1 | 94.4 | 185 | 0.51 | inactive | – | – | – | – | –
O=C(Nc1c(O)cccc1-c1nc2c(C(=O)O)cccc2o1)c1cccnc1 | 240 | 55 | 4.36 | – | – | – | – | – | –
COc1cccc(-c2nc3c(C(=O)O)cccc3o2)c1NC(=O)c1cccnc1Cl | – | – | – | – | Not Traceable | < 30 | – | – | –
O=C(Nc1ccccc1-c1nc2c(C(=O)O)cccc2o1)c1ccccc1 | 114 | 118 | 0.96 | inactive | – | – | – | – | –
O=C(Nc1c(O)cccc1-c1nc2c(C(=O)O)cccc2o1)c1cc(-c2ccccc2)on1 | 141 | 152 | 0.93 | inactive | – | – | – | – | –
O=C(Nc1c(O)cccc1-c1nc2c(C(=O)O)cccc2o1)c1ncccc1O | 14.2 | 185 | 0.08 | – | – | 100 | 96 | 100 | 97
Cc1cc(C(=O)Nc2c(O)cccc2-c2nc3c(C(=O)O)cccc3o2)no1 | – | – | – | – | Not Traceable | < 30 | – | – | –
O=C(Nc1c(O)cccc1-c1nc2c(C(=O)O)cccc2o1)c1cc(O)c(O)c(O)c1 | – | – | – | – | Not Traceable | < 30 | – | – | –
O=C(Nc1c(O)cccc1-c1nc2c(C(=O)O)cccc2o1)c1cc(-c2ccccc2)nc2ccccc12 | 108 | 92 | 1.17 | – | – | – | – | – | –
O=C(Nc1c(O)cccc1-c1nc2c(C(=O)O)cccc2o1)c1cccnc1Cl | – | – | – | – | Not Traceable | < 30 | – | – | –
O=C(Nc1c(O)cccc1-c1nc2c(C(=O)O)cccc2o1)c1cc2ccccc2[nH]1 | 212 | 312 | 0.68 | inactive | – | – | – | – | –
O=C(Nc1c(O)cccc1-c1nc2c(C(=O)O)cccc2o1)c1ncccc1F | 204 | 392 | 0.52 | inactive | – | – | – | – | –
O=C(Nc1c(O)cccc1-c1nc2c(C(=O)O)cccc2o1)c1ccc(F)c(F)c1F | 210 | 111 | 1.9 | – | – | – | – | – | –
O=C(Nc1c(O)cccc1-c1nc2c(C(=O)O)cccc2o1)c1ccccc1O | 85.1 | 100 | 0.85 | inactive | – | – | – | – | –
